{"source": "paper PMC4782725", "about": "(The Journal of Organic Chemistry, 2016)", "key": {"HCT-116 (colon cancer) [1]": {"test_system": "HCT-116 (colon cancer)", "experiment": "cell viability assay, HCT-116", "assay_type": "cell-based", "conditions": "Homo sapiens, HCT-116, read-out: IC50(HCT-116)", "summary_of_the_method": "(§1)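 Cell viability assays, run on proliferating tumour lines and on quiescent IMR-90 immortalized human fibroblasts, gave IC50 values. Cell preparation and sample handling were automated. The automation protocol changed between the earlier and the later test series.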"}, "A2058 (melanoma)": {"test_system": "A2058 (melanoma)", "experiment": "proliferative cell growth inhibition assay, A2058", "assay_type": "cell-based", "conditions": "Homo sapiens, A2058, read-out: IC50(cell line) A2058", "summary_of_the_method": "as §1"}, "[2]": {"test_system": "H522-T1 (nonsmall cell lung cancer)", "experiment": "proliferative cell growth inhibition assay, H522-T1", "assay_type": "cell-based", "conditions": "H522-T1, read-out: IC50(cell line) H522-T1", "summary_of_the_method": "as §1"}, "HCT-116 (colon cancer) [3]": {"test_system": "HCT-116 (colon cancer)", "experiment": "proliferative cell growth inhibition assay, HCT-116", "assay_type": "cell-based", "conditions": "Homo sapiens, HCT-116, read-out: IC50(cell line) HCT-116", "summary_of_the_method": "as §1"}, "[4]": {"test_system": "quiescent IMR-90 immortalized human fibroblasts", "experiment": "IMR-90 cytotoxicity assay", "assay_type": "cell-based", "conditions": "IMR-90, read-out: IC50(cell line) IMR-90", "summary_of_the_method": "as §1"}, "[5]": {"test_system": "wide range of cancer cell lines", "conditions": "initially reported; cited from earlier work"}}, "note": "pIC50: −log10 of the molar value.", "data": [{"smiles": "C=C(C)CC(OC)[C@H](O)C(=O)N[C@@H](OC)[C@@H]1C[C@@H](O)C(C)(C)[C@@H](C[C@H](O)[C@@H](C)[C@H]2Cc3c(C)c(O)cc(O)c3C(=O)O2)O1", "note": "(single isomer, unassigned; (+)) [compound 1, (+)-irciniastatin A]", "values": [{"measurement": "pIC50", "setting": "HCT-116 (colon cancer) [1]", "result": 9.70}, {"measurement": "pIC50", "setting": "A2058 (melanoma)", "result": 9.40}, {"measurement": "pIC50", "setting": "[2]", "result": 9.00}, {"measurement": "pIC50", "setting": "HCT-116 (colon cancer) [3]", "result": 8.40}, {"measurement": "pIC50", "setting": "[4]", "result": 7.57}, {"measurement": "differential activities against cancer cell lines", "setting": "[5]", "result": "> 10000", "unit": "fold"}]}]}
